Laboratory results as given in ChEMBL document CHEMBL1128716, “4,5-Dihydro-3-(methanesulfonamidophenyl)-1-phenyl-1H-2,4-benzodiazepines: a novel class III antiarrhythmic agents” (J Med Chem, 1995).
Activity calls are given as the source filed them.

Key:
[1] = species on record: Oryctolagus cuniculus; assay: In vitro concentration at which cardiac refractoriness in rabbit is increased by 20 ms; assay type: functional; conditions: Heart
In short: (§1)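 Isolated hearts stimulated at twice threshold (1 mA minimum), equilibrated 45 min. ERP determined by scanning diastole with a single premature stimulus after 15 min at each of five cumulative concentrations. EC20 is the concentration raising ERP by 20 ms, estimated by linear regression of concentration–response data, in nM; n = 3–5 hearts.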

[2] = species on record: Oryctolagus cuniculus; assay: In vitro concentration at which cardiac refractoriness in rabbit (ERP-effective refractory period) is increased by 20 ms; inactive at 1000; assay type: functional; conditions: Heart; in short: as §1
[3] = system: Canis familiaris; assay: Maximum increase in ERP(ms) after oral dose of the compound( 0.3 mg/kg) in mongrel dogs at a basic cycle length of 400 ms.; assay type: functional, Canis lupus familiaris
In short: (§2)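 Conscious instrumented dogs, at least 7 days after surgery, suspended in slings during normal sinus rhythm. After three baseline ERP measurements, 0.3 mg/kg given orally by gastric lavage. ERP taken every 15 min for 3 h with pacing at basic cycle lengths of 500, 400 and 250 ms. Value is the maximum ERP increase over that interval, mean ± SEM.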

[4] = Displacement of [3H]D-888 from canine cardiac calcium channel; assay type: tissue-based, Canis lupus familiaris, Heart
In short: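 Canine cardiac sarcolemma vesicles (50 μg protein) with 5 nM [3H]D888 in 50 mM Tris-HCl pH 7.4, 0.1% BSA, 90 min at 25 °C, triplicate. Nonspecific binding defined with 31.6 μM (S)-verapamil. Bound ligand collected by filtration on polyethylenimine-treated filters; IC50 in μM.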

[5] = system: Canis familiaris; assay: Maximum increase in ERP(ms) after oral dose of the compound( 0.3 mg/kg) in mongrel dogs at a basic cycle length of 250 ms.; assay type: functional, Canis lupus familiaris; in short: as §2
[6] = (§3) Displacement of [3H]BTX from sodium channel; parameters: species or system Canis lupus familiaris
In short: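 Canine cardiac sarcolemma vesicles (50 μg protein) incubated with 5 nM [3H]BTX-B, 60 min at 37 °C, triplicate. Nonspecific binding with 0.3 mM veratridine. Filtration read-out; IC50 in μM.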

[7] = system: Canis familiaris; assay: Maximum increase in ERP(ms) after oral dose of the compound( 0.3 mg/kg) in mongrel dogs at a basic cycle length of 500 ms.; assay type: functional, Canis lupus familiaris; in short: as §2
[8] = target: Sodium channel protein type 5 subunit alpha (Homo sapiens, UniProt Q14524); assay: Blockade of Na+ current in frog oocytes expressing human cardiac sodium channel (HH1); assay type: cell-based, Oocyte
In short: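 HH1 transcripts injected into Xenopus laevis oocytes, incubated at room temperature 24–72 h. Two-microelectrode voltage clamp (3 M KCl electrodes), bath NaCl 140, KCl 2, CaCl2 1.8, MgCl2 1, HEPES 5 mM, pH 7.5, 21–23 °C. Holding −100 mV; peak current at the I–V maximum measured before and after test agent; IC50 in μM.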

[9] = as §3
[10] = system: Canis familiaris; assay: Maximum increase in ERP(ms) after oral dose of the compound( 0.3 mg/kg) in mongrel dogs at a basic cycle […].; assay type: functional, Canis lupus familiaris; in short: as §2
[11] = system: Canis familiaris; assay: The orally dosed values in animals (0.3 mg/kg) represent the maximum increase in ERP observed over a 3 hour interval. Pacing was done at basic cycle lengths of 500 ms.; assay type: functional, Canis lupus familiaris; in short: as §2
[12] = system: Canis familiaris; assay: Prolongation of ERP(effective refractory […]) in mongrel dogs over a 3 hour interval following oral administration (0.3 mg/kg), pacing at a basic cycle length of 400 ms.; assay type: functional, Canis lupus familiaris; in short: as §2
[13] = system: Canis familiaris; assay: Prolongation of ERP(effective refractory […]) in mongrel dogs over a 3 hour interval following oral administration (0.3 mg/kg), pacing at a basic cycle length of 250 ms.; assay type: functional, Canis lupus familiaris; in short: as §2

Chain of Sodium channel protein type 5 subunit alpha (Q14524 whole entry): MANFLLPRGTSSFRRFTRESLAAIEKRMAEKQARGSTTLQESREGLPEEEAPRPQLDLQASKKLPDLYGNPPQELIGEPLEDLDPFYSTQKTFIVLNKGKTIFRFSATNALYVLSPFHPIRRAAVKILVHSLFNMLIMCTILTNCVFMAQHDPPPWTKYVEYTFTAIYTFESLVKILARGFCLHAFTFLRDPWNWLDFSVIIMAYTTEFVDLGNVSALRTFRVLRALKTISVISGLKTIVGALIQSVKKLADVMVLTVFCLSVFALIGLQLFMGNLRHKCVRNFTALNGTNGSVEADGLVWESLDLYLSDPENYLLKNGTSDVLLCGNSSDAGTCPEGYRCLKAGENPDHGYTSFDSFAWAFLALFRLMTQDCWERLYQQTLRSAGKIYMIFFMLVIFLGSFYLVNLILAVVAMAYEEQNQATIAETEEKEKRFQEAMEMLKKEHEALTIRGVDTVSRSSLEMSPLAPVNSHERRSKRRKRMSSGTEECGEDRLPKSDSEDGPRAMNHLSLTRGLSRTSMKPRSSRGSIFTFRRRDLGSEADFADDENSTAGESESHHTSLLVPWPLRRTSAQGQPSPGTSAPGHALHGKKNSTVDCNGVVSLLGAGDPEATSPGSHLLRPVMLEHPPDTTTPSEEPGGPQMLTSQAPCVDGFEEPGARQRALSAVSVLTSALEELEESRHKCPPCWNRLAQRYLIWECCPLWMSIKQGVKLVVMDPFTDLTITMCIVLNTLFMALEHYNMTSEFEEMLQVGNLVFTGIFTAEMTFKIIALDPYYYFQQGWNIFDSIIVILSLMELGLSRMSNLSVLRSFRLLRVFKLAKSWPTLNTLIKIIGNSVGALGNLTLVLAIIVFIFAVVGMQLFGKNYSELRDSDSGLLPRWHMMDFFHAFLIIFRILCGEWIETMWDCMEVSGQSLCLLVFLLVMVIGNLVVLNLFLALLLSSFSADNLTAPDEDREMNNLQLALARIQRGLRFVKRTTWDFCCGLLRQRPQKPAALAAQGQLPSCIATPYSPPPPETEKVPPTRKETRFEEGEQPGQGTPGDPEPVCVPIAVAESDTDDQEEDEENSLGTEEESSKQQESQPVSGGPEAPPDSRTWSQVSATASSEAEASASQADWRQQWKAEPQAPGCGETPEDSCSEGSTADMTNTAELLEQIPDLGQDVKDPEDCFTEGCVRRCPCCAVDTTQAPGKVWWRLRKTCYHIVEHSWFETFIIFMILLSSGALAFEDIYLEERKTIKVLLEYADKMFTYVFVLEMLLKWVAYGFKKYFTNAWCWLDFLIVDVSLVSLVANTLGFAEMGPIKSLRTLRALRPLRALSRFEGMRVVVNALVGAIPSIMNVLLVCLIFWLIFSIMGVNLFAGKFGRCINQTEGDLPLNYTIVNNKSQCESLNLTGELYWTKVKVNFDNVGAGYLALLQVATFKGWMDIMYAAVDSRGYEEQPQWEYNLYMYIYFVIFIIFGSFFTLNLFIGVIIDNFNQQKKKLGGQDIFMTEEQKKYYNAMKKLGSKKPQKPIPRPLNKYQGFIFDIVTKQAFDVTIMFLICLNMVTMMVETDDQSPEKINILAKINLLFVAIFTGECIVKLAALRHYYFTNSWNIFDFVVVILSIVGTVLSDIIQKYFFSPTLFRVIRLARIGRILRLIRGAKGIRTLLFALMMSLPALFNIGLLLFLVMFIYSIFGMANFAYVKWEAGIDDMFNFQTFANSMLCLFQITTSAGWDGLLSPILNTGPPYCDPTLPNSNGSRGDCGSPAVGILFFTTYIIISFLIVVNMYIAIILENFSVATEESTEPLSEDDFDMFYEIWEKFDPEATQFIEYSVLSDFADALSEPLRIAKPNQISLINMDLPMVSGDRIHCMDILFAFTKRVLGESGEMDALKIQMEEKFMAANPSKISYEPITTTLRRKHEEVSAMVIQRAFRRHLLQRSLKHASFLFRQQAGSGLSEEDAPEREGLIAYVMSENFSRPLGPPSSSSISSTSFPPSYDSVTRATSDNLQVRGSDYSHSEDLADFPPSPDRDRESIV

Compound: CN1Cc2ccccc2C(c2ccccc2)N=C1CCc1ccccc1NS(C)(=O)=O (centres undefined)
- EC20 [1]: 500 nM

Compound: CN1Cc2ccccc2C(c2ccc(NS(C)(=O)=O)cc2)N=C1CCc1ccc(NS(C)(=O)=O)cc1 (centres undefined)
- EC20 [2]: inactive

Compound: CN1Cc2ccccc2C(c2ccc(Cl)c(Cl)c2)N=C1OCc1ccc(NS(C)(=O)=O)cc1 (centres undefined)
- EC20 [1]: 2 nM

Compound: CN1Cc2ccccc2[C@@H](c2ccc(F)cc2F)N=C1CCc1ccc(NS(C)(=O)=O)cc1.Cl
- ERP observations [3]: 33
- IC50 [4]: 1100 nM
- ERP observations [5]: 22
- EC20 [1]: 8 nM
- IC50 [6]: 2500 nM
- ERP observations [7]: 33
- IC50 [8]: > 100000 nM

Compound: CSc1ccc(C2N=C(OCc3ccc(NS(C)(=O)=O)cc3)N(C)Cc3ccccc32)cc1 (centres undefined)
- EC20 [1]: 4 nM

Compound: CN1Cc2ccccc2C(c2ccc(NS(C)(=O)=O)cc2)N=C1OCc1ccc(NS(C)(=O)=O)cc1 (centres undefined)
- EC20 [1]: 140 nM

Compound: CN1Cc2c(NS(C)(=O)=O)cccc2C(c2ccccc2)N=C1CCc1ccccc1 (centres undefined)
- EC20 [2]: inactive

Compound: CN1Cc2ccccc2C(c2ccc(F)cc2F)N=C1CCc1ccc(NS(C)(=O)=O)cc1 (centres undefined)
- EC20 [1]: 4 nM

Compound: CN1Cc2ccccc2[C@@H](c2ccc(Cl)cc2)N=C1OCc1ccc(NS(C)(=O)=O)cc1
- EC20 [1]: 2 nM

Compound: CN1Cc2ccccc2[C@H](c2ccccc2)N=C1OCc1ccc(NS(C)(=O)=O)cc1.O=C(O)/C=C/C(=O)O
- ERP observations [3]: 20
- IC50 [4]: 900 nM
- ERP observations [5]: 18
- EC20 [1]: 4 nM
- IC50 [6]: 6900 nM
- ERP observations [7]: 18
- IC50 [8]: > 30000 nM

Compound: CN1Cc2ccccc2C(c2ccc(Cl)cc2)N=C1OCc1ccc(NS(C)(=O)=O)cc1 (centres undefined)
- EC20 [1]: 3 nM

Compound: CN1Cc2ccccc2C(c2ccccc2)N=C1CCc1ccc(NS(C)(=O)=O)cc1 (centres undefined)
- EC20 [1]: 20 nM

Compound: CN1Cc2ccccc2[C@@H](c2ccccc2)N=C1OCc1ccc(NS(C)(=O)=O)cc1.O=C(O)/C=C/C(=O)O
- ERP [3]: 36 ms
- ERP [5]: 31 ms
- EC20 [1]: 1.5 nM
- IC50 [9]: 5200 nM
- ERP [7]: 40 ms
- IC50 [8]: 126000 nM

Compound: CSc1ccc([C@@H]2N=C(OCc3ccc(NS(C)(=O)=O)cc3)N(C)Cc3ccccc32)cc1.Cl
- ERP observations [10]: 20
- IC50 [4]: 1100 nM
- ERP observations [5]: 11
- EC20 [1]: 8 nM
- IC50 [6]: 3000 nM
- ERP observations [7]: 28
- IC50 [8]: > 30000 nM

Compound: CN1Cc2ccccc2[C@H](c2ccc(F)cc2F)N=C1CCc1ccc(NS(C)(=O)=O)cc1.Cl
- ERP observations [3]: 27
- IC50 [4]: 500 nM
- ERP observations [5]: 21
- EC20 [1]: 7 nM
- IC50 [6]: 3600 nM
- ERP observations [7]: 28
- IC50 [8]: > 100000 nM

Compound: CN(CCOc1ccc(NS(C)(=O)=O)cc1)CCc1ccc(NS(C)(=O)=O)cc1 [DOFETILIDE]
- ERP observations [11]: 30
- ERP observations [12]: 28
- EC20 [1]: 2 nM
- ERP observations [13]: 21

Compound: CN1Cc2ccccc2C(c2ccc(NS(C)(=O)=O)cc2)N=C1CCc1ccccc1 (centres undefined)
- EC20 [1]: 780 nM

Compound: CCS(=O)(=O)Nc1ccc(CCC2=NC(c3ccccc3)c3ccccc3CN2C)cc1 (centres undefined)
- EC20 [1]: 100 nM

Compound: CN1Cc2ccccc2C(c2ccc(Cl)cc2)N=C1CCc1ccc(NS(C)(=O)=O)cc1 (centres undefined)
- EC20 [1]: 10 nM

Compound: CN1Cc2ccccc2[C@H](c2ccc(Cl)cc2)N=C1OCc1ccc(NS(C)(=O)=O)cc1
- EC20 [1]: 4 nM

Compound: CSc1ccc([C@H]2N=C(OCc3ccc(NS(C)(=O)=O)cc3)N(C)Cc3ccccc32)cc1.Cl
- ERP observations [3]: 33
- IC50 [4]: 700 nM
- ERP observations [5]: 28
- EC20 [1]: 7 nM
- IC50 [6]: 1000 nM
- ERP observations [7]: 33

Compound: CN1Cc2ccccc2C(c2ccccc2)N=C1OCc1ccc(NS(C)(=O)=O)cc1 (centres undefined)
- EC20 [1]: 6 nM

Compound: CN1Cc2ccccc2C(c2ccc(Cl)cc2)N=C1SCc1ccc(NS(C)(=O)=O)cc1 (centres undefined)
- EC20 [1]: 5.5 nM

Compound: CN1Cc2ccccc2C(c2ccccc2)N=C1CCc1ccccc1 (centres undefined)
- EC20 [1]: 60 nM

Compound: CN1Cc2ccccc2C(c2ccccc2)N=C1CCc1ccc(NS(=O)(=O)C(F)(F)F)cc1 (centres undefined)
- EC20 [1]: 520 nM

Compound: CN1Cc2ccc(NS(C)(=O)=O)cc2C(c2ccccc2)N=C1CCc1ccccc1 (centres undefined)
- EC20 [1]: 655 nM

Compound: COc1ccc(C2N=C(OCc3ccc(NS(C)(=O)=O)cc3)N(C)Cc3ccccc32)cc1 (centres undefined)
- EC20 [1]: 4 nM
